Among the data in ChEMBL document CHEMBL1221177, “Secramine inhibits Cdc42-dependent functions in cells and Cdc42 activation in vitro” (Nat Chem Biol, 2006) are Activity, inhibition and IC50 values, retold here.

The source made the active and inactive calls. No cut-off for these calls is given here.

Assay [1] has as its system BSC-1. Put plainly: Effect on perinuclear localization of trans-Golgi network in african green monkey BSC1 cells at 12.5 uM after 2.5 hrs by epifluorescence microscopy. It is filed as functional, cell-based. The conditions noted are these: Chlorocebus aethiops.
In assay [2] the target is T1, Cell division control protein 42 homolog (Homo sapiens, UniProt P60953). Put plainly: Effect on nucleotide binding activity of PIP2-stimulated Cdc42 at 25 uM by liquid scintillation counting.
Target sequence in this assay (P60953 whole entry, looked up): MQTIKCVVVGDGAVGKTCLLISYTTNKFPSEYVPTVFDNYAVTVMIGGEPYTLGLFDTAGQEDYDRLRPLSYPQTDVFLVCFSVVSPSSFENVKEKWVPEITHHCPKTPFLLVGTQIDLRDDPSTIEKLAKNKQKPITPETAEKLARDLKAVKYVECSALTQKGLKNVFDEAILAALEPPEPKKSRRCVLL
In assay [3] the target is T1, Cell division control protein 42 homolog. Put plainly: Inhibition of GEF-independent nucleotide exchange activity of nonprenylated Cdc42 at 100 uM after 10 mins in presence of 4 mM EDTA.
Target sequence in this assay (P60953 whole entry, looked up): as above
Assay [4] addresses Cdc42 protein (Xenopus laevis) (UniProt Q9DDV6). Put plainly: Inhibition of GST-PBD binding to Cdc42 in Xenopus laevis egg extract assessed as Cdc42(GTPgammasS) activation at 50 uM treated before addition of GST-PBD by Western blot analysis. (In general: Immunoblotting shows a protein as a band on a membrane.)
The target of assay [5] is T1, Cell division control protein 42 homolog. As to the kind of experiment: Effect on Cdc42-mediated cellular response in human U373MG cells assessed as reorientation of golgi complex 15 uM after 6 hrs by epifluorescence assay. It is filed as cell-based. The conditions noted are these: U-373MG ATCC. The essentials:
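Confluent U373MG human astrocytoma monolayer preincubated 1 h with 15 µM compound or vehicle, then scratched. At 0 and 6 h fixed, stained with Hoechst and anti-giantin; cells at wound edge with Golgi in the forward 120° sector facing scratch scored polarized. Epifluorescence; s.e.m., n = 3, >100 cells per condition.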
Target sequence in this assay (P60953 whole entry, looked up): as above

The target is the same in assay [6]. Put plainly: Effect on GEF interaction with PIP2-stimulated Cdc42 at 25 uM by liquid scintillation counting.
Target sequence in this assay (P60953 whole entry, looked up): as above
The subject of assay [7] is MDCK. Put plainly: Increase in p75-GFP transport from golgi complex of MDCK cells at 10 uM after 20 mins by fluorescence assay. Type of assay: functional, cell-based. Conditions: Canis lupus familiaris. In short, it runs like this: (§1)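 Nonpolarized MDCK cells expressing NCAM-GFP or p75-GFP in 0.5% BSA; cargo held in Golgi at 20 °C for 30–60 min, then compound or vehicle for 20 min before shift to 32 °C. Perinuclear GFP normalized to total cell fluorescence, expressed as % of t = 0 Golgi signal; s.d., n = 2, 20 cells per condition.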

Assay [8] addresses Cell division control protein 42 homolog (Rattus norvegicus) (UniProt Q8CFN2). As to the kind of experiment: Inhibition of Cdc42 binding to rat liver golgi membrane at 10 to 150 uM by Western blot analysis. The essentials: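 Bovine brain cytosol incubated with compound or 1% DMSO, then 20 µM GTPγS and 0.2 mg/ml rat liver Golgi membranes added. Membrane-bound Cdc42 and β-COP analyzed by western blot.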

In assay [9] the target is Cdc42 protein (Xenopus laevis) (UniProt Q9DDV6). As to the kind of experiment: Inhibition of CDC42-mediated actin polymerization in PIP2-stimulated Xenopus laevis egg extract at 0.1 to 100 uM by fluorescence assay.
Assay [10] relates to BSC-1. As to the kind of experiment: Inhibition of VSVG-EGFP anterograde transport from endoplasmic reticulum to plasma membrane of african green monkey BSC1 cells after 3 hrs by epifluorescence microscopy. Type of assay: functional, cell-based. Conditions: Chlorocebus aethiops, BSC-1, 3 h. The essentials:
(§2)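 BS-C-1 monkey kidney cells expressing temperature-sensitive VSVG-EGFP, held at 40 °C to trap cargo in the ER, then shifted to 32 °C in 100 µg ml-1 cycloheximide. Compound or vehicle (1% DMSO) present during transport. Cells fixed 3 h after release and imaged by wide-field fluorescence. Surface versus perinuclear (beta-COP-costained Golgi) cargo scored. IC50 from dose-response curves, s.e.m. (n = 4).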

For assay [11], the system named is BSC-1. As to the kind of experiment: Inhibition of VSVG-EGFP anterograde transport from endoplasmic reticulum to golgi complex of african green monkey BSC1 cells at 12.5 uM after 3 hrs by epifluorescence microscopy. The conditions noted are these: Chlorocebus aethiops. It is filed as functional, cell-based. The essentials: as §2
The subject of assay [12] is BSC-1. Put plainly: Effect on transferrin translocation from golgi complex to endoplasmic reticulum of african green monkey BSC1 cells at 12.5 uM after 2.5 hrs by epifluorescence microscopy. It is filed as functional, cell-based. Conditions: Chlorocebus aethiops.
Assay [13] concerns the target T1, Cell division control protein 42 homolog. As to the kind of experiment: Inhibition of nucleotide exchange activity of PIP2-stimulated Cdc42 at 25 uM by liquid scintillation counting.
Target sequence in this assay (P60953 whole entry, looked up): as above
The target in assay [14] is Cdc42 protein (Xenopus laevis) (UniProt Q9DDV6). Put plainly: Effect on GST-PBD binding to recombinant nonprenylated Cdc42 in PIP2 liposome-stimulated Xenopus laevis egg extract at 50 uM by Western blot analysis. In short, it runs like this:
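Xenopus egg extract treated 5 min with compound or vehicle, then 20 nM recombinant nonprenylated Cdc42 (GTPγS or GDP) 10 min, then GST-PBD 10 min. Pulled down on glutathione-Sepharose and Cdc42 detected by western blot; GST-PBD stained with Ponceau S as loading control.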

The test system of assay [15] is BSC-1. Put plainly: Effect on transferrin endocytosis in african green monkey BSC1 cells at 12.5 uM after 2.5 hrs by epifluorescence microscopy. It is filed as functional, cell-based. The conditions noted are these: Chlorocebus aethiops.
Assay [16] concerns the target T1, Cell division control protein 42 homolog. Put plainly: Inhibition of Cdc42 binding to PIP2 liposomes at 100 uM after 10 mins. In short, it runs like this: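 Pure 0.5 µM prenylated Cdc42-RhoGDI1 complex, 1 µM RhoGDI1, 1 mM PIP2 liposomes, 100 µM compound or 2% DMSO in reaction buffer, 25 °C. After 10 min, spun 10 min at 200,000g; pellet dot-blotted with anti-Cdc42, quantified and normalized to vehicle; s.e.m., n = 4.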
Target sequence in this assay (P60953 whole entry, looked up): as above

In assay [17] the test system is Lipid bilayer. Put plainly: Binding affinity to phosphatidylinositol 4,5-bisphosphate liposome at 50 uM by electron microscopy. In short, it runs like this: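 PIP2 liposomes (100 µM) incubated with compound or 1% DMSO, with 1% Triton X-100 as comparator. Samples in reaction buffer adsorbed on glow-discharged carbon grids, negatively stained with 1.2% uranyl acetate and imaged by EM at 80 kV.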

Assay [18] concerns the target Cdc42 protein (Xenopus laevis) (UniProt Q9DDV6). Put plainly: Inhibition of GST-PBD binding to Cdc42 in Xenopus laevis egg extract assessed as Cdc42(GTPgammasS) activation at 50 uM treated after addition of GST-PBD by Western blot analysis.
For assay [19], the system named is Lipid bilayer. As to the kind of experiment: Binding affinity to phosphatidylinositol 4,5-bisphosphate liposome assessed as dynamin2-stimulated GTP hydrolysis at 25 uM by scintillation counting. In short, it runs like this: (§3)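 Truncated His-tagged human dynamin 2 (proline-rich domain, aa 736–866, deleted), expressed in BL21, mixed with PIP2 liposomes (65:32:3 PC:PI:PIP2, 0.1-µm extruded) and compound in 1% DMSO vehicle. 20 µM [γ-32P]GTP added in Tris pH 7.5/150 mM NaCl/2.5 mM MgCl2/DTT, 25 °C. After 20 min, charcoal-quenched aliquot centrifuged and released 32P-phosphate scintillation counted; s.e.m., n = 3.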

For assay [20], the target named is T1, Cell division control protein 42 homolog. As to the kind of experiment: Inhibition of GEF-independent nucleotide exchange activity of prenylated Cdc42 after 3 mins in presence of 4 mM Mg2+ chelator EDTA. The essentials:
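GDP/[35S]GTPγS exchange by 0.5 µM prenylated Cdc42-RhoGDI1 complex with 1 µM RhoGDI1 and 100 µM PIP2 liposomes, 4 mM EDTA replacing GEF, in Tris pH 7.5 reaction buffer at 25 °C. Started with 10 µM [35S]GTPγS; reactions sampled at 3 min, filtered on nitrocellulose and scintillation counted; s.e.m., n = 3.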
Target sequence in this assay (P60953 whole entry): as the sequence (P60953 whole entry, looked up) above

Assay [21] deals with Cdc42 protein (Xenopus laevis) (UniProt Q9DDV6). Put plainly: Inhibition of PIP2 liposome-stimulated Cdc42 activation in Xenopus laevis egg extract assessed as inhibition of association of Cdc42(GTPgammaS) with GST-PBD at 1 to 25 uM by Western blot analysis. In short, it runs like this: (§4)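 Xenopus egg extract (8 mg/ml) with 0.2 mM ATP and 10 µM latrunculin B at 4 °C, moved to 25 °C; compound or vehicle 5 min, then 20 µM GTPγS and 20 µM PIP2 liposomes (48:48:4) 10 min, then 2.5 µM GST-PBD 10 min. Lysis buffer plus glutathione-Sepharose, 45 min at 4 °C; bound Cdc42 by western blot.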

For assay [22], the species on record is Xenopus laevis. As to the kind of experiment: Inhibition of actin polymerization in N-WASP VCA-stimulated Xenopus laevis egg extract at 20 uM after 1.5 mins by fluorescence assay.
The next assay concerns the target Cdc42 protein (Xenopus laevis, UniProt Q9DDV6). As to the kind of experiment: Inhibition of CDC42-mediated actin polymerization in PIP2-stimulated Xenopus laevis egg extract after 6 mins by fluorescence assay.
Assay [23] deals with T1, Cell division control protein 42 homolog. Put plainly: Inhibition of GEF-independent nucleotide exchange activity of prenylated Cdc42 assessed as protein dissociation from […] complex at 100 uM after 3 mins in presence of 4 mM Mg2+ chelator EDTA.
The subject of assay [24] is MDCK. As to the kind of experiment: Decrease in NCAM-GFP transport from golgi complex of MDCK cells at 10 uM after 20 mins by fluorescence assay. The conditions noted are these: Canis lupus familiaris. Type of assay: functional, cell-based. In short, it runs like this:
as §1

Assay [25] has as its system Lipid bilayer. As to the kind of experiment: Binding affinity to phosphatidylinositol 4,5-bisphosphate liposome assessed as dynamin2-stimulated GTP hydrolysis at 250 uM by scintillation counting. The essentials:
as §3

Assay [26] is filed under the species Xenopus laevis. As to the kind of experiment: Inhibition of actin polymerization in N-WASP VCA-stimulated Xenopus laevis egg extract at 10 uM after 1.5 mins by fluorescence assay. The essentials: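 Xenopus laevis egg extract added at 4 °C to vehicle or compound, followed by VCA polypeptide. Pyrene-actin polymerization then followed by fluorescence in a cuvette at 21 °C.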

Assay [27] concerns the target Cdc42 protein (Xenopus laevis) (UniProt Q9DDV6). As to the kind of experiment: Inhibition of PIP2 liposome-stimulated Cdc42 activation in Xenopus laevis egg extract assessed as inhibition of association of Cdc42(GTPgammaS) with GST-PBD at 50 uM by Western blot analysis. In short, it runs like this:
as §4

Chain of Cdc42 protein (Xenopus laevis) (Q9DDV6 as listed by the source): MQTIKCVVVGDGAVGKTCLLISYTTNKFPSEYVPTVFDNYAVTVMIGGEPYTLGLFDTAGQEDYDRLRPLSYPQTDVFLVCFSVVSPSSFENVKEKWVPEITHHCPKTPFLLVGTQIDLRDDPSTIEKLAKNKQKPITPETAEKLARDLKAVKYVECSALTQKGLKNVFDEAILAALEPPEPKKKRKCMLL
Chain of Cdc42 protein (Q9DDV6 whole entry): as the sequence (Q9DDV6 as listed by the source) above
Chain of Cell division control protein 42 homolog (Rattus norvegicus) (Q8CFN2 whole entry, looked up): as the sequence (P60953 whole entry, looked up) above

In general, IC50 refers to the concentration needed to halve the response being measured. Regarding `COc1ccc(CS[C@@H]2C/C(=N/OCc3ccccc3)C[C@H]3Oc4c(Br)c(OCC5CC5)cc5c4[C@]32C[C@@H](CO)NC5)cc1` [SECRAMINE A], the result (in the assay with BSC-1 [1]; in assay [2]; in assay [6]; in the assay with BSC-1 [12]; in assay [14]; in the assay with BSC-1 [15]) was inactive. For the same compound, the result in the assay with Lipid bilayer [17] and with Lipid bilayer [19] was inactive. For the same compound, the inhibition result (in [3]; in the assay on BSC-1 [11]; in assay [18]; in the assay filed under Xenopus laevis [22]; in assay [23]) was “inactive” in each case. The inhibition entry (in [4]; in the assay on MDCK [7]; in assay [8]; in assay [13]; in assay [16]; in [21]) was “Active” in each case. The inhibition entry in the assay with MDCK [24] is “Active”. For the same compound, the Activity in [5] came to 45%. Also, in [9], the outcome was Active. Moreover, the IC50 in the assay on BSC-1 [10] is 12 µM; in assay [20] it was 9 µM; against Cdc42 protein, 1 µM.

For the compound `NC[C@@H]1O[C@H](O[C@H]2[C@@H](O)[C@H](O[C@@H]3[C@@H](O)[C@H](N)C[C@H](N)[C@H]3O[C@H]3O[C@H](CN)[C@@H](O)[C@H](O)[C@H]3N)O[C@@H]2CO)[C@H](N)[C@@H](O)[C@@H]1O`, in the assay with Lipid bilayer [25], the outcome was Active.

`C/C1=C/C(=O)O[C@@H]2C[C@@H](CC[C@H](C)/C=C\CC1)O[C@@](O)([C@@H]1CSC(=O)N1)C2`: in the assay filed under Xenopus laevis [26], the inhibition entry was “Active”.

As for `COc1ccc(CS[C@@H]2C/C(=N/OCc3ccccc3)C[C@H]3Oc4c(Br)c(OCC5CC5)cc5c4[C@]32C[C@@H](CO)N(C(C)=O)C5)cc1`, the outcome in assay [2], in [6] and in assay [9] was inactive. Further, the inhibition result (in assay [27]; in the assay on BSC-1 [11]; in assay [13]) was “inactive” in each case.

For the compound `CO/N=C1\C[C@H]2Oc3c(Br)c(OCC4CC4)cc4c3[C@@]2(C[C@@H](CO)NC4)[C@H](SCc2ccc(OC)cc2)C1` [SECRAMINE B], the result in assay [2] and in [6] was inactive. The result in [9] was Active. Besides, the results for the half-maximal inhibitory concentration (IC50) (with BSC-1 [10]; in assay [20]; at Cdc42 protein) were 12 µM, 7 µM and 3 µM, respectively. The inhibition entry (in the assay with BSC-1 [11]; in assay [23]) was “inactive” each time. The inhibition result in assay [13] was “Active”.
